Experimental data taken from ChEMBL document CHEMBL1255469, “In vitro activity of a new isothiazoloquinolone, ACH-702, against Mycobacterium tuberculosis and other mycobacteria” (2010).
Converted amounts (≈) assume the structure as drawn.

Assays:
[1] = system: Mycobacterium tuberculosis; test: Antimicrobial activity against isoniazid or rifampin-resistant Mycobacterium tuberculosis clinical isolates after 7 days by broth microdilution assay; type: functional; conditions: 168 h
Outline: (§1)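 Alamar Blue broth microdilution in 7H9GC broth (Middlebrook 7H9 base, glycerol, Casitone, 10% OADC). Drug stock 1 mg/ml in 100% DMSO, diluted in broth to a final 0.03 to 8 μg/ml. M. tuberculosis H37Rv served as the susceptible-strain control. Isoniazid and rifampin resistance was assigned beforehand by the proportion method.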

[2] = system: Mycobacterium tuberculosis; test: Antimicrobial activity against isoniazid and rifampin-resistant Mycobacterium tuberculosis clinical isolates after 7 days by broth microdilution assay; type: functional; conditions: 168 h; outline: as §1

## COc1c(N2CC[C@@H](C(C)(C)N)C2)c(F)cc2c(=O)c3c(=O)[nH]sc3n(C3CC3)c12
[1]
  MIC50: 0.12 µg/mL (≈ 0.277 µM)
  MIC90: 0.12 µg/mL (≈ 0.277 µM)
[2]
  MIC50: 0.06 µg/mL (≈ 0.139 µM)
  MIC90: 0.12 µg/mL (≈ 0.277 µM)
